Measurements: ChEMBL document CHEMBL4052710 (Bioorg Med Chem Lett, 2017)
Calls of active or inactive are those of the source. No cut-off for these calls is given here.

Legend:
OVCAR-5 [1] = test: Growth inhibition of human OVCAR5 cells incubated for 72 hrs at 1 uM by CCK8 assay; assay type: functional; conditions: OVCAR-5, 72 h, read-out: GI
Summary of the method: (§1)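 CCK8 viability assay on a panel of human cancer cell lines, with an initial screen at fixed concentrations of 1 µM and 10 µM.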

NCI-H1299 [2] = test: Growth inhibition of human H1299 cells incubated for 72 hrs at 10 uM by CCK8 assay; assay type: functional; conditions: NCI-H1299, 72 h, read-out: GI; summary of the method: as §1
T47D [3] = test: Growth inhibition of human T47D cells incubated for 72 hrs at 10 uM by CCK8 assay; assay type: functional; conditions: read-out: GI; summary of the method: as §1
SiHa [4] = test: Growth inhibition of human SiHa cells incubated for 72 hrs at 10 uM by CCK8 assay; assay type: functional; conditions: read-out: GI; summary of the method: as §1
A549 [5] = test: Growth inhibition of human A549 cells incubated for 72 hrs at 10 uM by CCK8 assay; assay type: functional; conditions: A549, 72 h, read-out: GI; summary of the method: as §1
HeLa [6] = test: Growth inhibition of human HeLa cells incubated for 72 hrs at 1 uM by CCK8 assay; assay type: functional; conditions: read-out: GI; summary of the method: as §1
T47D [7] = test: Growth inhibition of human T47D cells incubated for 72 hrs at 1 uM by CCK8 assay; assay type: functional; conditions: read-out: GI; summary of the method: as §1
NCI-H1299 [8] = test: Growth inhibition of human H1299 cells incubated for 72 hrs at 1 uM by CCK8 assay; assay type: functional; conditions: NCI-H1299, 72 h, read-out: GI; summary of the method: as §1
OVCAR-5 [9] = test: Growth inhibition of human OVCAR5 cells incubated for 72 hrs at 10 uM by CCK8 assay; assay type: functional; conditions: OVCAR-5, 72 h, read-out: GI; summary of the method: as §1
SiHa [10] = test: Growth inhibition of human SiHa cells incubated for 72 hrs at 1 uM by CCK8 assay; assay type: functional; conditions: read-out: GI; summary of the method: as §1
NCI-H460 [11] = test: Growth inhibition of human H460 cells incubated for 72 hrs at 10 uM by CCK8 assay; assay type: functional; conditions: NCI-H460, 72 h, read-out: GI; summary of the method: as §1
A549 [12] = test: Growth inhibition of human A549 cells incubated for 72 hrs at 1 uM by CCK8 assay; assay type: functional; conditions: A549, 72 h, read-out: GI; summary of the method: as §1
HeLa [13] = test: Growth inhibition of human HeLa cells incubated for 72 hrs at 10 uM by CCK8 assay; assay type: functional; conditions: read-out: GI; summary of the method: as §1
NCI-H460 [14] = test: Growth inhibition of human H460 cells incubated for 72 hrs at 1 uM by CCK8 assay; assay type: functional; conditions: NCI-H460, 72 h, read-out: GI; summary of the method: as §1
MCF7 = test: Growth inhibition of human MCF7 cells incubated for 72 hrs by CCK8 assay; assay type: functional, cell-based; conditions: MCF7, 72 h
NCI-H460 [15] = test: Growth inhibition of human H460 cells incubated for 72 hrs by CCK8 assay; assay type: functional, cell-based; conditions: NCI-H460, 72 h
T47D [16] = test: Induction of apoptosis in human T47D cells assessed as necrotic cells level at 5 uM incubated for 48 hrs by annexin V-FITC and propidium iodide staining based flow cytometry (reference value: 2.79%); assay type: functional
T47D [17] = test: Induction of apoptosis in human T47D cells assessed as viable cells level at 5 uM incubated for 48 hrs by annexin V-FITC and propidium iodide staining based flow cytometry (reference value: 96%); assay type: functional
A549 [18] = test: Growth inhibition of human A549 cells incubated for 72 hrs by CCK8 assay; assay type: functional, cell-based; conditions: A549, 72 h
T47D [19] = test: Induction of cell cycle arrest in human T47D cells assessed as increase in G0/G1 phase accumulation incubated for 24 hrs by flow cytometry; assay type: functional, cell-based
T47D [20] = test: Induction of apoptosis in human T47D cells assessed as late apoptotic cells level at 5 uM incubated for 48 hrs by annexin V-FITC and propidium iodide staining based flow cytometry (reference value: 0.48%); assay type: functional
NCI-H1299 [21] = test: Growth inhibition of human H1299 cells incubated for 72 hrs by CCK8 assay; assay type: functional, cell-based; conditions: NCI-H1299, 72 h
T47D [22] = test: Induction of apoptosis in human T47D cells assessed as early apoptotic cells level at 5 uM incubated for 48 hrs by annexin V-FITC and propidium iodide staining based flow cytometry (reference value: 0.75%); assay type: functional
[23] = target: Vascular endothelial growth factor receptor 2 (Homo sapiens, UniProt P35968); test: Inhibition of human VEGFR2 at 1 uM by enzymatic radiometric assay
Chain of Vascular endothelial growth factor receptor 2 (P35968 whole entry): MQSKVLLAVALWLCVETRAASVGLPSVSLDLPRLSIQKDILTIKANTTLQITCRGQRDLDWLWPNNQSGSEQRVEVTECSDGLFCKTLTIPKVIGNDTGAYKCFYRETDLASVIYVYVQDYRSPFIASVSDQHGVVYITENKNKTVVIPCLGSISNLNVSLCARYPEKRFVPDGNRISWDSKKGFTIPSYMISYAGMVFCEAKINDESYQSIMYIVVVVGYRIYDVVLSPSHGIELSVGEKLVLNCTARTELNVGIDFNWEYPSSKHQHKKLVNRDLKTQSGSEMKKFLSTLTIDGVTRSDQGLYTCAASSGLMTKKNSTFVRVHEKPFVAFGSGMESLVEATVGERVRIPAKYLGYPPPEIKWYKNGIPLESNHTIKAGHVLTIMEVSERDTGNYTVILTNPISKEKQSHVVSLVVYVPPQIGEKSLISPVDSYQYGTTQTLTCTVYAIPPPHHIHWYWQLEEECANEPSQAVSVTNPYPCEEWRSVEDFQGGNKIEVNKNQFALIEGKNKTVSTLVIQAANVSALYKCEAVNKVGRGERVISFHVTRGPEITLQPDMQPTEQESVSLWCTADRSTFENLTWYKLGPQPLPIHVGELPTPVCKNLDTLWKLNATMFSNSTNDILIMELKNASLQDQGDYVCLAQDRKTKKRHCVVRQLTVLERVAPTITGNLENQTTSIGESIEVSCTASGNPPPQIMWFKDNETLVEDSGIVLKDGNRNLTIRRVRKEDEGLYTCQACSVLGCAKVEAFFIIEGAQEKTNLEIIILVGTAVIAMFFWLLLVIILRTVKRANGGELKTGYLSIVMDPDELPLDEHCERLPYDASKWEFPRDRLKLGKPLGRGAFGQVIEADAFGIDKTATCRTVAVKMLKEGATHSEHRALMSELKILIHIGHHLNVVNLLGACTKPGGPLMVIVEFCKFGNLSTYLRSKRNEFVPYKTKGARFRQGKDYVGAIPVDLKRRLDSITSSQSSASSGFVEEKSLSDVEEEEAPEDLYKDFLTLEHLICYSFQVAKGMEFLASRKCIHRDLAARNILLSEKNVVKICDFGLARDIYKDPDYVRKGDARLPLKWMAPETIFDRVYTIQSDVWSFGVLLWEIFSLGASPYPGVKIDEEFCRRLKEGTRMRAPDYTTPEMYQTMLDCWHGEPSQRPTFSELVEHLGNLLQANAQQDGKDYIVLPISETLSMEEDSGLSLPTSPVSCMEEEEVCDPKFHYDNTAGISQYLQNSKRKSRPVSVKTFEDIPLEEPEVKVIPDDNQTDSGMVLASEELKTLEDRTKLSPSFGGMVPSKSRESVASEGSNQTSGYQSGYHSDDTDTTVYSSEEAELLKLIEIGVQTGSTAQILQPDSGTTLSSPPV

[24] = target: CDK6/cyclin D3 (Homo sapiens) (UniProt P30281+Q00534); test: Inhibition of human CDK6/CyclinD3 at 1 uM by enzymatic radiometric assay; assay type: protein-complex assay
[25] = target: T1, Cyclin-dependent kinase 5/CDK5 activator 1 (Homo sapiens) (UniProt Q00535+Q15078); test: Inhibition of human CDK5/p25 at 1 uM by enzymatic radiometric assay; assay type: protein-complex assay
T1 sequence (Q00535 whole entry): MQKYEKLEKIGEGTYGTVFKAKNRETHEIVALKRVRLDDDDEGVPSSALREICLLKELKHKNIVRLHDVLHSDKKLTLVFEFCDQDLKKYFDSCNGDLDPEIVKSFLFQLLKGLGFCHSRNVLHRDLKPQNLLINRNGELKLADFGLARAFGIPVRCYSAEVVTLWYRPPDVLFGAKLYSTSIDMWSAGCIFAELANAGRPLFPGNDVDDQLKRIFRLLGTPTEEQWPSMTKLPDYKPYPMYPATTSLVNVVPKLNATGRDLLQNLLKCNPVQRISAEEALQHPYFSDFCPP
T1 sequence (Q15078 99-307 partner limits assumed): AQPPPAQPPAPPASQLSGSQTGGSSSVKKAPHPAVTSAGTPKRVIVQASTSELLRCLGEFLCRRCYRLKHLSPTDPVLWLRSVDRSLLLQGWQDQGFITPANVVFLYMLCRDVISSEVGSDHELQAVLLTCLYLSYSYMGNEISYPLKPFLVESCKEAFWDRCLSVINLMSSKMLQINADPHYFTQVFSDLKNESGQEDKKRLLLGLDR

[26] = target: CDK7/Cyclin H/MNAT1 (Homo sapiens) (UniProt P51946+P50613+P51948); test: Inhibition of human CDK7/CyclinH/MAT1 at 1 uM by enzymatic radiometric assay; assay type: protein-complex assay
[27] = target: CDK4/Cyclin D3 (Homo sapiens) (UniProt P11802+P30281); test: Inhibition of human CDK4/CyclinD3 at 1 uM by enzymatic radiometric assay; assay type: protein-complex assay
Summary of the method: (§2)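 Kinase panel run through the Eurofins KinaseProfiler, with compound at a fixed 1 µM. Values are means of two independent experiments.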

[28] = target: Cyclin-dependent kinase 2/cyclin E1 (Homo sapiens) (UniProt P24864+P24941); test: Inhibition of human CDK2/CyclinE at 1 uM by enzymatic radiometric assay; assay type: protein-complex assay; summary of the method: as §2
[29] = target: CDK12/Cyclin K (Homo sapiens) (UniProt O75909+Q9NYV4); test: Inhibition of human CDK12/CyclinK at 1 uM by enzymatic radiometric assay; assay type: protein-complex assay; summary of the method: as §2
Chain of CDK12/Cyclin K (Homo sapiens) (O75909 whole entry, looked up): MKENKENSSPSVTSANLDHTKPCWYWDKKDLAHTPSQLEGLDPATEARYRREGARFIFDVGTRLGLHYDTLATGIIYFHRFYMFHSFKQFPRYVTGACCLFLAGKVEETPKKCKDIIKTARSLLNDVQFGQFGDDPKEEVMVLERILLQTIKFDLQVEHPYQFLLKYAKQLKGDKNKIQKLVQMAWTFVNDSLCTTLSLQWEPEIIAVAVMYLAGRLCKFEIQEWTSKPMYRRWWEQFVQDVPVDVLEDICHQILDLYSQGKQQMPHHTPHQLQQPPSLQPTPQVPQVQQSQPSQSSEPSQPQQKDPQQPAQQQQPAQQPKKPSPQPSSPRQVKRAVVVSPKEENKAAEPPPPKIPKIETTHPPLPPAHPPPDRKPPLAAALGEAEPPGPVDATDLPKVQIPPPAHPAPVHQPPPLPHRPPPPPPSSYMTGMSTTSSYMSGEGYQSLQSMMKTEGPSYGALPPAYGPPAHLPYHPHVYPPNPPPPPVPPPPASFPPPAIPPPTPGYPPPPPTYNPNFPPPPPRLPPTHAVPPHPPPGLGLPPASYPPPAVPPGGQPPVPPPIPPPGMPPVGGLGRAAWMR
Chain of CDK12/Cyclin K (Homo sapiens) (Q9NYV4 whole entry, looked up): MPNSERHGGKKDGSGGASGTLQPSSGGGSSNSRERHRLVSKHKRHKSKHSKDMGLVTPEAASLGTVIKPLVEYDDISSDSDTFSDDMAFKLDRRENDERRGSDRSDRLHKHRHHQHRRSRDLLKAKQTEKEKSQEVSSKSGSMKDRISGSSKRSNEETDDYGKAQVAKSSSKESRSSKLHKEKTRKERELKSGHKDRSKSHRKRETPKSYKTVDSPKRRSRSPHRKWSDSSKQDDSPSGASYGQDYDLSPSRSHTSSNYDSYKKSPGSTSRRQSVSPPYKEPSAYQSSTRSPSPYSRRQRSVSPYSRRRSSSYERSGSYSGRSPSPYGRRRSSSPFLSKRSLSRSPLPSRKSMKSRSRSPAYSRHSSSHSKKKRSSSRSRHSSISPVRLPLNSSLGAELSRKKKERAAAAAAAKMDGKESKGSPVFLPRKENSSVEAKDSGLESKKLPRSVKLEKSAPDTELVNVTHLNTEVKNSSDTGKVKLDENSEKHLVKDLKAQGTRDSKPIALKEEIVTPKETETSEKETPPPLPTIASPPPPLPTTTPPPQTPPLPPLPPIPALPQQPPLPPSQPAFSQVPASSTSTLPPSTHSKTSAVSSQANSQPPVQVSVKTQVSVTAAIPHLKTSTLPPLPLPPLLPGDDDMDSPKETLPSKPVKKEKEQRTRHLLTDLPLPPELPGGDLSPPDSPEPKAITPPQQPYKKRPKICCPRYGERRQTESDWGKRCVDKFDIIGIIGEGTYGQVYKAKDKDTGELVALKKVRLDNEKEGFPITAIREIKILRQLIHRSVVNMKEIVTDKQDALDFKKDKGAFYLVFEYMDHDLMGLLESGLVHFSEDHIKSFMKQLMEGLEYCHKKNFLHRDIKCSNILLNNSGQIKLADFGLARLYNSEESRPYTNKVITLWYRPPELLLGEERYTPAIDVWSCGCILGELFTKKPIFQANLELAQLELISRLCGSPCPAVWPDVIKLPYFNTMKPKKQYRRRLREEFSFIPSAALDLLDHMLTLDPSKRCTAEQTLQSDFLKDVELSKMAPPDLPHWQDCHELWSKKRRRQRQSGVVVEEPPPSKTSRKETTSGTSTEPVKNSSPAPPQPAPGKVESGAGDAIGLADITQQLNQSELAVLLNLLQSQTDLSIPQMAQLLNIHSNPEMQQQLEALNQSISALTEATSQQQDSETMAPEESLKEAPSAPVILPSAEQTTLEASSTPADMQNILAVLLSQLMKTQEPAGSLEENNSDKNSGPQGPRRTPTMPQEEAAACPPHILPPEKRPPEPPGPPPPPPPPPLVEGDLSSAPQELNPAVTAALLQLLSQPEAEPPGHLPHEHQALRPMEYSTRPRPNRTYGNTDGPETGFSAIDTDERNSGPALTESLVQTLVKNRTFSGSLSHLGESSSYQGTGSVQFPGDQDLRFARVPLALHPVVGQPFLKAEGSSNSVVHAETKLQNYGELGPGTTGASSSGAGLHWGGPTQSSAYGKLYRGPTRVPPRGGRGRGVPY

[30] = target: CDK2/Cyclin A2 (Homo sapiens) (UniProt P24941+P20248); test: Inhibition of human CDK2/CyclinA at 1 uM by enzymatic radiometric assay; assay type: protein-complex assay; summary of the method: as §2
[31] = target: T1, Cyclin-dependent kinase 5/CDK5 activator 1 (Homo sapiens); test: Inhibition of human CDK5/p35 at 1 uM by enzymatic radiometric assay; assay type: protein-complex assay
[32] = target: CDK9/cyclin T1 (Homo sapiens) (UniProt O60563+P50750); test: Inhibition of human CDK9/CyclinT1 at 1 uM by enzymatic radiometric assay; assay type: protein-complex assay
[33] = target: CDK18/Cyclin Y (Homo sapiens) (UniProt Q07002+Q8ND76); test: Inhibition of human CDK18/CyclinY at 1 uM by enzymatic radiometric assay; assay type: protein-complex assay; summary of the method: as §2
[34] = target: CDK3/Cyclin E (Homo sapiens) (UniProt P24864+Q00526); test: Inhibition of human CDK3/CyclinE at 1 uM by enzymatic radiometric assay; assay type: protein-complex assay; summary of the method: as §2
Chain of CDK3/Cyclin E (Homo sapiens) (P24864 whole entry, looked up): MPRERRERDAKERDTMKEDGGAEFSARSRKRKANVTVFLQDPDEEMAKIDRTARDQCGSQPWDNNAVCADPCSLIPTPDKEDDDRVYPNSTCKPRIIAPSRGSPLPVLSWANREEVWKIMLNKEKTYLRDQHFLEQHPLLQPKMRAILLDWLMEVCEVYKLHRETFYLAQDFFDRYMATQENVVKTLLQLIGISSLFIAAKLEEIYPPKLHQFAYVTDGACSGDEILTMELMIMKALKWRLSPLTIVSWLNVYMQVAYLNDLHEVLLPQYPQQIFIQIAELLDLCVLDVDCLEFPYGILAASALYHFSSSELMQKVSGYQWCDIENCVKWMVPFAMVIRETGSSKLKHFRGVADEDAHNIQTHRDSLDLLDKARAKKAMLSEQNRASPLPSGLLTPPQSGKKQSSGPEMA
Chain of CDK3/Cyclin E (Homo sapiens) (Q00526 whole entry, looked up): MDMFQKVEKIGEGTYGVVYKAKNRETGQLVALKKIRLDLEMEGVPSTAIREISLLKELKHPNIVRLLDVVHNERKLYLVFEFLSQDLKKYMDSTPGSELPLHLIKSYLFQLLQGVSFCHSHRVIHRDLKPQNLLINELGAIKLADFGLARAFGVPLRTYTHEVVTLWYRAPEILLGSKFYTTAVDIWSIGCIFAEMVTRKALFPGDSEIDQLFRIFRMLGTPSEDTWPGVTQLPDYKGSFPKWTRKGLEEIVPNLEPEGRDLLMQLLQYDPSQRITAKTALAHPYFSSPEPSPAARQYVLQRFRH

[35] = target: Cyclin-dependent kinase 1/cyclin B1 (Homo sapiens) (UniProt P06493+P14635); test: Inhibition of human CDK1/CyclinB at 1 uM by enzymatic radiometric assay; assay type: protein-complex assay; summary of the method: as §2
T47D [36] = test: Growth inhibition of human T47D cells incubated for 72 hrs by CCK8 assay; assay type: functional, cell-based

Row | Structure (SMILES) | inhibition of growth at 1 µM (OVCAR-5 [1]) [%] | inhibition of growth at 10 µM (NCI-H1299 [2]) [%] | inhibition of growth at 10 µM (T47D [3]) [%] | inhibition of growth at 10 µM (SiHa [4]) [%] | inhibition of growth at 10 µM (A549 [5]) [%] | inhibition of growth at 1 µM (HeLa [6]) [%] | inhibition of growth at 1 µM (T47D [7]) [%] | inhibition of growth at 1 µM (NCI-H1299 [8]) [%] | inhibition of growth at 10 µM (OVCAR-5 [9]) [%] | inhibition of growth at 1 µM (SiHa [10]) [%] | inhibition of growth at 10 µM (NCI-H460 [11]) [%] | inhibition of growth at 1 µM (A549 [12]) [%] | inhibition of growth at 10 µM (HeLa [13]) [%] | inhibition of growth at 1 µM (NCI-H460 [14]) [%] | IC50 (MCF7) [µM] | IC50 (NCI-H460 [15]) [µM] | IC50 (A549 [18]) [µM] | IC50 (NCI-H1299 [21]) [µM] | inhibition [23] [%] | inhibition [27] [%] | also measured
1 | Nc1ccc(NC(=O)C2(C(=O)Nc3ccc(F)cc3)CC2)cc1F | 6.7 | 59.2 | 30.4 | 36 | 14.6 | 14 | 5.6 | 46.2 | 9.7 | 21.7 | 62.9 | 16.3 | 71.8 | 26.7 |  |  |  |  |  |  | 
2 | CN(C)C(=O)c1cc2cnc(Nc3ccc(N4CCNCC4)cn3)nc2n1C1CCCC1 [RIBOCICLIB] |  |  |  |  |  |  |  |  |  |  |  |  |  |  | > 10 | > 10 | > 10 | 7.64 |  |  | Activity (T47D [16]): 1.94%; Activity (T47D [17]): 94.8%; Activity (T47D [19]): Active; Activity (T47D [20]): 2.91%; Activity (T47D [22]): 0.34%
3 | CN(C)C(=O)c1cc2cnc(Nc3ccc(NC(=O)C4(C(=O)Nc5ccc(O)cc5)CC4)cc3)nc2n1C1CCCC1 | 80.7 | 89.7 | 95.8 | 94.3 | 94.4 | 62.3 | 91.5 | 87.4 | 90.9 | 69.5 | 104 | 93.6 | 99.9 | 90.4 |  |  |  |  | 36 | 95 | inhibition [24]: 86%; inhibition [25]: 94%; inhibition [26]: -9%; inhibition [28]: 88%; inhibition [29]: 23%; inhibition [30]: 90%; inhibition [31]: 88%; inhibition [32]: 26%; inhibition [33]: 0%; inhibition [34]: 89%; inhibition [35]: 90%
4 | COc1cc2nccc(Oc3ccc(NC(=O)C4(C(=O)Nc5ccc(F)cc5)CC4)cc3)c2cc1OC [CABOZANTINIB] |  |  |  |  |  |  |  |  |  |  |  |  |  |  | 2.89 | 5.67 | 4.45 | 1.92 |  |  | IC50 (T47D [36]): 4.45 µM
5 | CN(C)C(=O)c1cc2cnc(Nc3ccc(NC(=O)C4(C(=O)Nc5ccc(Cl)c(C(F)(F)F)c5)CC4)cc3)nc2n1C1CCCC1 | -2.4 | 90.4 | 55.8 | 61.1 | 88.1 | 16.5 | 6.9 | 39.5 | 48 | -11.2 | 91.9 | 1.1 | 55.6 | 2.1 |  |  |  |  | 4 | 24 | 
